# Data as given in ChEMBL document CHEMBL3351461, “Discovery of novel, dual mechanism ERK inhibitors by affinity selection screening of an inactive kinase” (J Med Chem, 2014).
# Target: Vascular endothelial growth factor receptor 1 (Homo sapiens, UniProt P17948)
# Assay: Inhibition of VEGFR1 (unknown origin)
# Conditions: not given
row,IC50 [µM],Compound
1,> 50,CC(=O)c1ccc(N2CCN(C(=O)CN3CC[C@@H](C(=O)Nc4ccc(O)c(Cl)c4)C3)CC2)cc1

# Target: Tyrosine-protein kinase Lck (Homo sapiens, UniProt P06239)
# Assay: Inhibition of LCK (unknown origin)
# Conditions: not given
row,IC50 [µM],Compound
1,> 30,CC(=O)c1ccc(N2CCN(C(=O)CN3CC[C@@H](C(=O)Nc4ccc(O)c(Cl)c4)C3)CC2)cc1

# Target: Hepatocyte growth factor receptor (Homo sapiens, UniProt P08581)
# Sequence (P08581 whole entry): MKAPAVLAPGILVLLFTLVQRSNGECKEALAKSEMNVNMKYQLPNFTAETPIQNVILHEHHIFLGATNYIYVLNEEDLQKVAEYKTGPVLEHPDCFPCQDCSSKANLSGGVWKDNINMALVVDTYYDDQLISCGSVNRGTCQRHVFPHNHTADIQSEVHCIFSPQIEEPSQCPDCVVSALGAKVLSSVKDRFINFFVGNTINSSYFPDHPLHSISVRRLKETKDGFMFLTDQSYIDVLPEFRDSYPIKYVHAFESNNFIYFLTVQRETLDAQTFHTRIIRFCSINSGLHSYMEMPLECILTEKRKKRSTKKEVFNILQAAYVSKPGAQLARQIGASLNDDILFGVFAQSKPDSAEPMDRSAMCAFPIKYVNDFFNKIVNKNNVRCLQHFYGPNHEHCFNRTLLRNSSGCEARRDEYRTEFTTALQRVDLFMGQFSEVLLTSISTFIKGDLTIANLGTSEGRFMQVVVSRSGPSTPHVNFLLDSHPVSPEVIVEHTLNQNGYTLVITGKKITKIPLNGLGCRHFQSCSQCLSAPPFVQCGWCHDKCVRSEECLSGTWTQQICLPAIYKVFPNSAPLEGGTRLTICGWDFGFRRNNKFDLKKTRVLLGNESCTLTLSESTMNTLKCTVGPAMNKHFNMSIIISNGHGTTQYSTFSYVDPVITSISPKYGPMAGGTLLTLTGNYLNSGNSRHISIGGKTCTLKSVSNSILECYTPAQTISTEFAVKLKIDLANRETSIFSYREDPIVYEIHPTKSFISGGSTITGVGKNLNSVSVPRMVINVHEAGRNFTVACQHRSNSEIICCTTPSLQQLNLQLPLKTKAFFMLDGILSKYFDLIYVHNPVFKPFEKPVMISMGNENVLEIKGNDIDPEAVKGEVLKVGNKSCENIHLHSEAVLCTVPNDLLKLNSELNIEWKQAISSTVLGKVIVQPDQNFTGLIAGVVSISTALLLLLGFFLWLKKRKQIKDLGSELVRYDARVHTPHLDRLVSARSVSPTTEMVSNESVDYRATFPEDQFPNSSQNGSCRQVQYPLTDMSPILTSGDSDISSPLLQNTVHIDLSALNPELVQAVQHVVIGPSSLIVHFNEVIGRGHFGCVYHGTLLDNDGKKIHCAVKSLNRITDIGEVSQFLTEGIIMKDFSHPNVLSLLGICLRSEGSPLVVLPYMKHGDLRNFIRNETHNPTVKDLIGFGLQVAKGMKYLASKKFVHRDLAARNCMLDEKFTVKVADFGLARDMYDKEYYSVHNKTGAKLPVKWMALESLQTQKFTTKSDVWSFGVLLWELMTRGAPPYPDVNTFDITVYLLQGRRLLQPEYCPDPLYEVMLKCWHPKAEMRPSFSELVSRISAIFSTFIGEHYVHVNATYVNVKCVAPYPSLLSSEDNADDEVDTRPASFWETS
# Assay: Inhibition of MET (unknown origin)
# Conditions: not given
row,IC50 [µM],Compound
1,> 30,CC(=O)c1ccc(N2CCN(C(=O)CN3CC[C@@H](C(=O)Nc4ccc(O)c(Cl)c4)C3)CC2)cc1

# Target: RAC-alpha serine/threonine-protein kinase (Homo sapiens, UniProt P31749)
# Assay: Inhibition of AKT1 (unknown origin)
# Conditions: not given
row,IC50 [µM],Compound
1,> 30,CC(=O)c1ccc(N2CCN(C(=O)CN3CC[C@@H](C(=O)Nc4ccc(O)c(Cl)c4)C3)CC2)cc1

# Tested on: CHL-1
# Assay: Cytotoxicity against human CHL-1 cells expressing wild type BRAF after 3 days by proliferation assay
# Type: functional, cell-based
# Conditions: CHL-1, 72 h
row,Compound,IC50 [µM]
1,CC(=O)c1ccc(N2CCN(C(=O)CN3CC[C@@H](C(=O)Nc4ccc(O)c(Cl)c4)C3)CC2)cc1,> 100

# Target: Testis-specific serine/threonine-protein kinase 2 (Homo sapiens, UniProt Q96PF2)
# Assay: Inhibition of TSSK2 (unknown origin)
# Conditions: not given
row,IC50 [µM],Compound
1,> 30,CC(=O)c1ccc(N2CCN(C(=O)CN3CC[C@@H](C(=O)Nc4ccc(O)c(Cl)c4)C3)CC2)cc1

# Target: Insulin-like growth factor 1 receptor (Homo sapiens, UniProt P08069)
# Assay: Inhibition of IGF1R (unknown origin)
# Conditions: not given
row,IC50 [µM],Compound
1,> 30,CC(=O)c1ccc(N2CCN(C(=O)CN3CC[C@@H](C(=O)Nc4ccc(O)c(Cl)c4)C3)CC2)cc1

# Target: T1, Mitogen-activated protein kinase 1 (Homo sapiens, UniProt P28482)
# T1 sequence (P28482 whole entry): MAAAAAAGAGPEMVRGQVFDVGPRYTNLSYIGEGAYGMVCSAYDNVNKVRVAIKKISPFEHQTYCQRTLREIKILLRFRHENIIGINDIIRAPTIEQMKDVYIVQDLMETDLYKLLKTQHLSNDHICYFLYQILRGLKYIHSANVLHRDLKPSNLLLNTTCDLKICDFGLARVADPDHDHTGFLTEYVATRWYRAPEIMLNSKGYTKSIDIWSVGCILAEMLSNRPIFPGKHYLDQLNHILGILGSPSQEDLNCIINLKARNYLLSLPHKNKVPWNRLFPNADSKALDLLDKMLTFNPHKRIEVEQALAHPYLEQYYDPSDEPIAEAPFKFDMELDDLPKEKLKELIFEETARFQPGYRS
# Assay: Binding to phosphorylated ERK2 (unknown origin) by temperature dependent fluorescence (TdF) assay
# Conditions: not given
row,Kd [µM],Compound
1,0.14,CC(=O)c1ccc(N2CCN(C(=O)CN3CC[C@@H](C(=O)Nc4ccc(O)c(Cl)c4)C3)CC2)cc1

# Target: Mitogen-activated protein kinase 11 (Homo sapiens, UniProt Q15759)
# Sequence (Q15759 whole entry): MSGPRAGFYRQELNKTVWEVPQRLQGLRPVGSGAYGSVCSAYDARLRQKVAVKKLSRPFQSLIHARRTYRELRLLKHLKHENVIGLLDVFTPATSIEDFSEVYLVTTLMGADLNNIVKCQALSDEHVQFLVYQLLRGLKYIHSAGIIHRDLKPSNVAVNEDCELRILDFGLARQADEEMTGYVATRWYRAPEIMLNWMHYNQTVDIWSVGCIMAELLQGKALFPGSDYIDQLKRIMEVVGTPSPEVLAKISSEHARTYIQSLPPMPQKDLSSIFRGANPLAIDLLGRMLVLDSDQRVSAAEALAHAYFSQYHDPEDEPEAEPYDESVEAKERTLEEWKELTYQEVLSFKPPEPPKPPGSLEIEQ
# Assay: Inhibition of p38beta (unknown origin)
# Conditions: not given
row,IC50 [µM],Compound
1,> 50,CC(=O)c1ccc(N2CCN(C(=O)CN3CC[C@@H](C(=O)Nc4ccc(O)c(Cl)c4)C3)CC2)cc1

# Target: Tyrosine-protein kinase JAK2 (Homo sapiens, UniProt O60674)
# Assay: Inhibition of JAK2 (unknown origin)
# Conditions: not given
row,IC50 [µM],Compound
1,> 30,CC(=O)c1ccc(N2CCN(C(=O)CN3CC[C@@H](C(=O)Nc4ccc(O)c(Cl)c4)C3)CC2)cc1

# Target: Epidermal growth factor receptor (Homo sapiens, UniProt P00533)
# Sequence (P00533 whole entry): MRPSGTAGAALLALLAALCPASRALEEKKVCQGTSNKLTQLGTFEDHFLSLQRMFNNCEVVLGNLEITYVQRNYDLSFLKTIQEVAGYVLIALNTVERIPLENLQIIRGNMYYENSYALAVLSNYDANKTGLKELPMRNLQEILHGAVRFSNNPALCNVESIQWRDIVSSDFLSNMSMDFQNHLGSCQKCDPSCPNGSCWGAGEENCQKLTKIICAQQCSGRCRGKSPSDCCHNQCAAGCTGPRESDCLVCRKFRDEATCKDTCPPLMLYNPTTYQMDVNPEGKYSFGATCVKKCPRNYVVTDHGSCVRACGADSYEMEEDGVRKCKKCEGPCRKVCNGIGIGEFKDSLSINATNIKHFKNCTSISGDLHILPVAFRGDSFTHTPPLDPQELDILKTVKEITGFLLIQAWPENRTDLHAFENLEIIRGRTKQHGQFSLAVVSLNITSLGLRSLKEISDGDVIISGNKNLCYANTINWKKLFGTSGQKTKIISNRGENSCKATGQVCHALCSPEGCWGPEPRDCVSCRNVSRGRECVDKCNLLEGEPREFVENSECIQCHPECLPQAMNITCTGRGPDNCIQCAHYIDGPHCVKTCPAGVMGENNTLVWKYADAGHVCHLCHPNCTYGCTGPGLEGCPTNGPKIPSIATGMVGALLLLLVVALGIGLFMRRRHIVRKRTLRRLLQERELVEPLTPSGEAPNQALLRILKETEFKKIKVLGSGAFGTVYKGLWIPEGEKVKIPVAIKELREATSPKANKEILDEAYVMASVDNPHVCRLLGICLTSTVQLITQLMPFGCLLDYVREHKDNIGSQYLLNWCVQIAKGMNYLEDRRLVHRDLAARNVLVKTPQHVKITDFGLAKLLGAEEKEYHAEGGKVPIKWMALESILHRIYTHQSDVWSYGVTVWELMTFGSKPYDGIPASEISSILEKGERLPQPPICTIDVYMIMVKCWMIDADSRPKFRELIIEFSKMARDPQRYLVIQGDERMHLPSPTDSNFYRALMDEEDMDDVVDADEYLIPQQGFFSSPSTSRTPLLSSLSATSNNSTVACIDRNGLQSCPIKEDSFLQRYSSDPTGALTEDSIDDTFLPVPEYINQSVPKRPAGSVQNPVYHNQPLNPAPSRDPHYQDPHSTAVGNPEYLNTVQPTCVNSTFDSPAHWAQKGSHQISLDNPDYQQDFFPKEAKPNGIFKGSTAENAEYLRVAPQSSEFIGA
# Assay: Inhibition of EGFR (unknown origin)
# Conditions: not given
row,IC50 [µM],Compound
1,> 50,CC(=O)c1ccc(N2CCN(C(=O)CN3CC[C@@H](C(=O)Nc4ccc(O)c(Cl)c4)C3)CC2)cc1

# Tested on: COLO 205
# Assay: Cytotoxicity against human COLO205 cells expressing BRAF mutant after 3 days by proliferation assay
# Type: functional, cell-based
# Conditions: COLO 205, 72 h
# Method in brief: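 A2058, Colo-205 (2000 cells/well) or A375SM (1500 cells/well) in RPMI1640 with 10% FBS and penicillin–streptomycin, on collagen-coated plates. Cells attach for 2 h, then compound is added in DMSO (final 1.0% or 0.1%). Incubated 3 days at 37 °C, 5% CO2. Viability read by CellTiter-Glo luminescence.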
row,Compound,IC50 [µM]
1,CC(=O)c1ccc(N2CCN(C(=O)CN3CC[C@@H](C(=O)Nc4ccc(O)c(Cl)c4)C3)CC2)cc1,10.8

# Target: Mitogen-activated protein kinase 1 (Mus musculus) (UniProt P63085)
# Sequence (P63085 whole entry, looked up): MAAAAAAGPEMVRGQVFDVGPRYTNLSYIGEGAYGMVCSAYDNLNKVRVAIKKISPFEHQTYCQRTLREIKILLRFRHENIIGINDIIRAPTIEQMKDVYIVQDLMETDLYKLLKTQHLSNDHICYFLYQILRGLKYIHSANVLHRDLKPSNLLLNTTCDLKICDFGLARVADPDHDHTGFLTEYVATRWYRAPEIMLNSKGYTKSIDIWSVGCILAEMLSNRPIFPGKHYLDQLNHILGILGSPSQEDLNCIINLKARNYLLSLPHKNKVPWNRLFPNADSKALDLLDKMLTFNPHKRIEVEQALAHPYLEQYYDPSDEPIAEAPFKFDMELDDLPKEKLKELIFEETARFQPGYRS
# Assay: Inhibition of inactive ERK2 (mouse) coupled with human MEK1 using IMAP peptide substrate after 30 mins by coupled ERK2 assay
# Conditions: not given
row,IC50 [µM],Compound
1,0.36,CC(=O)c1ccc(N2CCN(C(=O)CN3CC[C@@H](C(=O)Nc4ccc(O)c(Cl)c4)C3)CC2)cc1

# Target: Dual specificity mitogen-activated protein kinase kinase 1 (Homo sapiens, UniProt Q02750)
# Sequence (Q02750 whole entry): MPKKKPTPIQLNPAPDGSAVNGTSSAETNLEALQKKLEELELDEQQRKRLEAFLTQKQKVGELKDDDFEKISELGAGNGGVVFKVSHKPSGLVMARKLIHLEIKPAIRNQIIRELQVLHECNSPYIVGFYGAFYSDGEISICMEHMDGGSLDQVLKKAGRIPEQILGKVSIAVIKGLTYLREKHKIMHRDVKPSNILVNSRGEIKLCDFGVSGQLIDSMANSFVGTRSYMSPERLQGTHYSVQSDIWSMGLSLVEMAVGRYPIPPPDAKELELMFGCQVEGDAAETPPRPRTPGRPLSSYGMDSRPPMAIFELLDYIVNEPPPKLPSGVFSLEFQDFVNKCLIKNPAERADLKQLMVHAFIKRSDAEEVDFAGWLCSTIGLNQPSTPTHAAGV
# Assay: Inhibition of MEK1 (unknown origin)
# Conditions: not given
row,IC50 [µM],Compound
1,> 20,CC(=O)c1ccc(N2CCN(C(=O)CN3CC[C@@H](C(=O)Nc4ccc(O)c(Cl)c4)C3)CC2)cc1

# Target: Serine/threonine-protein kinase Nek2 (Homo sapiens, UniProt P51955)
# Assay: Inhibition of NEK2 (unknown origin)
# Conditions: not given
row,IC50 [µM],Compound
1,> 30,CC(=O)c1ccc(N2CCN(C(=O)CN3CC[C@@H](C(=O)Nc4ccc(O)c(Cl)c4)C3)CC2)cc1

# Target: Serine/threonine-protein kinase Chk1 (Homo sapiens, UniProt O14757)
# Sequence (O14757 whole entry): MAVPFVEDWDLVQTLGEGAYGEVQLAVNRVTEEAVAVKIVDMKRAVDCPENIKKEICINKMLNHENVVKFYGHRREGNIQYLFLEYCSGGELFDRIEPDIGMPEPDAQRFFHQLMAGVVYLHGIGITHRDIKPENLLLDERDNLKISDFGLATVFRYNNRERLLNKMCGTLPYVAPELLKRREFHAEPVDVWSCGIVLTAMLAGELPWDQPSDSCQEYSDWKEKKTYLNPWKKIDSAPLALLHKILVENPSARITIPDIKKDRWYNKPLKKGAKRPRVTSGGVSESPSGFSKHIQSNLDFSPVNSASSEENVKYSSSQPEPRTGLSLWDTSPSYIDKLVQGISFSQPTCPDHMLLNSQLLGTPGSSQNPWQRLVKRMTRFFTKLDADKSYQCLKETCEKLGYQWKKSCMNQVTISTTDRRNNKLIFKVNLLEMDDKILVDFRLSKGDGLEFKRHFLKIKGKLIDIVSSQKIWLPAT
# Assay: Inhibition of CHK1 (unknown origin)
# Conditions: not given
row,IC50 [µM],Compound
1,> 30,CC(=O)c1ccc(N2CCN(C(=O)CN3CC[C@@H](C(=O)Nc4ccc(O)c(Cl)c4)C3)CC2)cc1

# Target: Interleukin-1 receptor-associated kinase 4 (Homo sapiens, UniProt Q9NWZ3)
# Assay: Inhibition of IRAK4 (unknown origin)
# Conditions: not given
row,IC50 [µM],Compound
1,> 30,CC(=O)c1ccc(N2CCN(C(=O)CN3CC[C@@H](C(=O)Nc4ccc(O)c(Cl)c4)C3)CC2)cc1

# Tested on: A2058
# Assay: Inhibition of RSK phosphorylation in human A2058 cells after 4 hrs by immunoblotting analysis
# Type: cell-based
# Conditions: not given
row,Compound,inhibition
1,CC(=O)c1ccc(N2CCN(C(=O)CN3CC[C@@H](C(=O)Nc4ccc(O)c(Cl)c4)C3)CC2)cc1,Dose-dependent effect

# Target: T1, Mitogen-activated protein kinase 1
# Assay: Binding to unphosphorylated ERK2 (unknown origin) by temperature dependent fluorescence (TdF) assay
# Conditions: not given
row,Kd [µM],Compound
1,0.05,CC(=O)c1ccc(N2CCN(C(=O)CN3CC[C@@H](C(=O)Nc4ccc(O)c(Cl)c4)C3)CC2)cc1

# Target: Glycogen synthase kinase-3 beta (Homo sapiens, UniProt P49841)
# Sequence (P49841 whole entry): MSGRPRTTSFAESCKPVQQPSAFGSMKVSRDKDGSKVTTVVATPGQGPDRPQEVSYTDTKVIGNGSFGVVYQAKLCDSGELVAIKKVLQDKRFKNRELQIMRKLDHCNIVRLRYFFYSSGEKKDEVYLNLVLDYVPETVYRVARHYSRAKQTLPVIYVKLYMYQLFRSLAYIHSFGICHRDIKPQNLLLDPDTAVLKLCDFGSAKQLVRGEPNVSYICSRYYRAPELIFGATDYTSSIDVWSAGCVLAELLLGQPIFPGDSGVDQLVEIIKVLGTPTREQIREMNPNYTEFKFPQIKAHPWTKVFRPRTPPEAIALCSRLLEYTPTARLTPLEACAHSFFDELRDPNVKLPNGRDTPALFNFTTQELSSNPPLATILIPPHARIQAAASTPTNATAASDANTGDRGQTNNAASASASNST
# Assay: Inhibition of GSK3beta (unknown origin)
# Conditions: not given
row,IC50 [µM],Compound
1,> 50,CC(=O)c1ccc(N2CCN(C(=O)CN3CC[C@@H](C(=O)Nc4ccc(O)c(Cl)c4)C3)CC2)cc1
